This sample holds only a part of the variants without activity.
B1: tRNA (parent)
chain: GUUCCGUUGGCGUAAUGGUAACGCGUCUCCCUCCUAAGGAGAAGACUGCGGGUUCGAGUCCCGUACGGAACG

Variants of: B1
Assay: yeast fitness relative to wild type (ratio to wild type); higher = fitter; tRNA-Arg(CCU), competitive growth, 37 C, YPD
In short: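 Changes in genotype frequencies gave Darwinian fitness relative to wild type. Frequencies were read by 100-nucleotide paired-end sequencing of gene amplicons before and after pooled Saccharomyces cerevisiae strains, carrying tRNA-Arg(CCU) gene variants at the native locus, were competed in YPD at 37°C for 24 hours in six replicates. A genotype was kept only with ≥ 100 starting reads, and estimates < 0.5 were set to 0.5.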
With GUUCCGUUGGAGUAAUGGUAACGCGUCUCCCUCCUAAGGAGAAGACUGCGGGUUCGAGUCCAGUAUGGAACG [C11A C62A C66U] the yeast fitness was 0.629.
Variant GUUCCGUUGGAGUAAUGGUAACCCGUCUCCCUCCUAAGGAGAAGACUGGGGGUUCGAGUCCCGUACGGAACG [C11A G23C C49G] has a yeast fitness of no more than 0.5.
For GUUCCGUUGGAGUAAUGGUAACGCGUCUCCCUCCUAAGGAGAAGACUGCGGGUUUGAGUCCCGUACGGAACG [C11A C55U], the yeast fitness was 0.514.
Variant GUUCCGUUGGAGUAAUGGUAACGCGUCUCCCUCCUAAGGAGAAGACUGCGGGUUAGAGUCCCGUACGGAACG [C11A C55A] has a yeast fitness of no more than 0.5.
In the case of GUUCCGUUGGAGUAAUGGUAACGCGUCUCCCUCCUAAGGAGAAGACUACGGGUUCGAGUCCCGUACGGAACG [C11A G48A], the yeast fitness is reported as 0.642.
GUUCCGUUGGAGUAAUGAUAACGCGUCUCCCUCCUAAGGAGAAGACUGAGGGUUCGAGUCCGGUACGGAACG [C11A G18A C49A C62G] showed a yeast fitness of no more than 0.5.
With GUUCCGUUGGAGUAAUGGUAACGCGUCUCCCUCCUAAGGAAAAGUCUGCGGGUUAGAGUCCCGUACGGAACG [C11A G41A A45U C55A] the yeast fitness was no more than 0.5.
Variant GUUCCGUUGGAGUAAUGGUAACCCGUCUCCCGCAUAAGGAGAAGACUGCGGGUUCGAGUCCCGUACGGAACG [C11A G23C U32G C34A] has a yeast fitness of no more than 0.5.
Variant GUUCCGUUGGAGUAAUGGUAACGCGUCUCCCUCCUAAGGAGAAGACUGUGGGUUCGAGUCCCGUACGAAACG [C11A C49U G68A] has a yeast fitness of no more than 0.5.
Work on GUUCCGUUGGAGUAAUGGUAACGCGUCUCCCUCCUAAAGAGAAGACUGCGGGUUCGAGUCCCGUACGGAACG [C11A G38A] yielded a yeast fitness of 0.579.
For GUUCCGUUGGAGUAAUGGUAACGCGUCUCCCUCCUAACGAGAAGACUGCGGGUUCGAGUCCCGUACGGAACG [C11A G38C], the yeast fitness was 0.586.
For GUUCCGUUGGAGUAAUGGUAACGCGUCUCCCUCCUAAGGAGAAGACUGCGGGUUCGAGUCCCAUACGGAACG [C11A G63A], the yeast fitness was 0.681.
With GUUCCGUUGGAGUAAUGGUAACGCGUCUCCCUCCUAAGGAGAAGACUGCCGGUUCGAGUCCCGUACGGAACG [C11A G50C] the yeast fitness was no more than 0.5.
In the case of GUUCCGUUGGAGUAAUGGUAACGCGUCUCCCUCCUAAGGAGAAGACUGCGGGUUAGAGUCCCGUAAGGAACG [C11A C55A C66A], the yeast fitness is reported as no more than 0.5.
Work on GUUCCGUUGGAGUAAUGGUAACGCGUCUCCCUCCUAAAGAGAAGACUGCGGGAUCGAGUCCCAUACGAAACG [C11A G38A U53A G63A G68A] yielded a yeast fitness of 0.635.
For GUUCCGUUGGAGUAAUGGUAACGCGUCUCCCUCCUAAGGAGAACACUGCGGGUUCGAGUCCCGUACGGAACG [C11A G44C], the yeast fitness was 0.59.
Work on GUUCCGUUGGAGUAAUAGUAACGCGUCUCCCUUCUAAGGAGAAGACUGCGGGUUCGAGUCCCGUACGGAACG [C11A G17A C33U] yielded a yeast fitness of no more than 0.5.
With GUUCCGUUGGAGAAAUGGUGACGCGUCUCCCUCCUAAGGAGAAGACUGCGGGUUCGAGUCCCGUACGGAACG [C11A U13A A20G] the yeast fitness was 0.561.
With GUUCCGUUGGAGUAAUGGUAACGCGUCUCCCUCCUAAGGAGAAGACUGCGGCUUCGAGUCCCGUACGGAACG [C11A G52C] the yeast fitness was 0.596.
With GUUCCGUUGGAGCAAUGGUAACGCGUAUCCCUCCUAAGGAGAAGACUGCGGGUUCGAGUACCGUACGGAACG [C11A U13C C27A C60A] the yeast fitness was no more than 0.5.
For GUUCCGUUGGAGUAAUGAUAACGCGUCUCCCUCCUAAGGAGAAGACUGCGGGUUCGAGUCCCGUACAGAACG [C11A G18A G67A], the yeast fitness was no more than 0.5.
Variant GUUCCGUUGGAGUAAUGGUAACGCCUCUCCCUCGUAAGGAGAAGAAUGCGGGUUCGAGUCCCGUACGGAGCG [C11A G25C C34G C46A A70G] has a yeast fitness of no more than 0.5.
Variant GUUCCGUUGGAGUAAUGGUAACGCGUCUCCCUCCUAAGGAGAAGACUGCGGGUUCGAGUCCCGUACGAAACG [C11A G68A] has a yeast fitness of 0.583.
For GUUCCGUUGGAGUAAUGGUAACGCGUCUCCCUCCUAAGGAGAAGAUUGCGGGAUCGAGUCCCCUACGGAACG [C11A C46U U53A G63C], the yeast fitness was no more than 0.5.
GUUCCGUUGGAGUAAUGGUAACGCAUCUCCCUCCUAAGGAGAGGACUGCGGGUUCGAGUCCCGUCCGGAACG [C11A G25A A43G A65C] showed a yeast fitness of no more than 0.5.
GUUCCGUUGGAGUAAUGGUAACGCGUCUCCCUCCUAAGGAGAAGACUGCGGGUUCGAGUCCCGUAUGGAACG [C11A C66U] showed a yeast fitness of 0.569.
In the case of GUUCCGUUGGAGUAAUGGUAACGCCUCUUCCUCCUAAGGAGAAGACUGCGGGUUCGGGUCCCGUACGGAACG [C11A G25C C29U A57G], the yeast fitness is reported as no more than 0.5.
GUUCCGUUGGAGUAAUGGUAACGCGUCUCCCUCCUAAGGAGAAGACUGCGGGUUCAAGUCCCGUAGGGAACG [C11A G56A C66G] showed a yeast fitness of 0.533.
In the case of GUUCCGUUGGAGUAAUGGUAACGCGUCUCCCUCCUAAGGAGAAGACUGCGGGUUUGAGUCCCAUACGGAACG [C11A C55U G63A], the yeast fitness is reported as no more than 0.5.
In the case of GUUCCGUUGGAGUAAUCGUAUCGCGUCUCCCUCCUAAGGAGAAGACUGCGGGUUCGAGUCCCGUACGGAACG [C11A G17C A21U], the yeast fitness is reported as no more than 0.5.
GUUCCGUUGGAGUAAUGGUAACGCGUCUCCCUCCUAAGGAGAAGACUGCGGGUUUGAGUCCCAUAGGGAACG [C11A C55U G63A C66G] gave a yeast fitness of no more than 0.5.
For GUUCCGUUGGAGUAAUGGUAACGCGUCUCCCUCCUAAGAAGAAGACUGCGGGUUCGAGUCUAGUACGGAACG [C11A G39A C61U C62A], the yeast fitness was 0.624.
In the case of GUUCCGUUGGAGUAAUGGUAACGCCUCUUCCUCCUAAGGAGAAGACUGCGGGUUCGAGUCCCGUUCGGAACG [C11A G25C C29U A65U], the yeast fitness is reported as no more than 0.5.
GUUCCGUUGGAGUAAUGGUAACGCGUCUCCCUCCUAAGGAGAAGACUGCGGGUUGGAGUCCCGUACGGCACG [C11A C55G A69C] gave a yeast fitness of no more than 0.5.
Variant GUUCCGUUGGAGUAAUGGUAACGCGUCUCCCUCCUAAGGAGAAGACUGAGGGUUCGAGUCCCGUACGGAACG [C11A C49A] has a yeast fitness of no more than 0.5.
Work on GUUCCGUUGGAGUAAUGGUAACGCGUCUCCCUCCUAAGGAGAAGACUGCGGGUUCGAGUCCGGUACGGAACG [C11A C62G] yielded a yeast fitness of 0.552.
With GUUCCGUUGGAGUAAUGAUAACGCGUCUCCCUCCUAAGGAGAAGAUUGCGGGUUCGAGUCCCGUACGGAACG [C11A G18A C46U] the yeast fitness was 0.61.
GUUCCGUUGGAGCAAUGGUAACGCGUAUCCCUCCUAAGGAGAAGACUGCGGGUUCGAGUCCCGUACGGAACG [C11A U13C C27A] showed a yeast fitness of no more than 0.5.

— the RNAGym collection of RNA variant scans (doi:10.1126/science.aae0568)
